Common to all, as to assay type: functional
In assay [1] the target is T1, Transcriptional activator protein LuxR (Aliivibrio fischeri) (UniProt P12746).
T1 sequence (whole entry): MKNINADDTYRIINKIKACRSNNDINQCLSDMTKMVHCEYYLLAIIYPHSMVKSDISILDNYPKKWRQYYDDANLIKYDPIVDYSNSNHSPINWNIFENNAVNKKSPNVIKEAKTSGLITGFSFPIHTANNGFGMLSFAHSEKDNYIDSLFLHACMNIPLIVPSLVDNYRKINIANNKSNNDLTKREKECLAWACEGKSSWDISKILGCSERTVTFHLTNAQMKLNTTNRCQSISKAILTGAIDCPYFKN
Put plainly: Agonist activity at Vibrio fischeri LuxR expressed in Escherichia coli NM522 coexpressing LuxCDABE assessed as activation of 3-oxoC6-HSL-induced quorum sensing activation at 200 uM measured after 4 to 5 hrs by reporter gene assay. The gist of the method:
(§1)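 E. coli biosensor carrying pSB401, in which V. fischeri luxR and the luxI promoter drive P. luminescens luxCDABE. Cultures were grown to exponential phase in Luria broth with tetracycline (20) at 30 °C. Analogues were added alone at up to 200 in microtitre plates. Luminescence was read after 4–5 h, at the maximal ratio of induced to background light. EC50 is the concentration giving 50% bioluminescence intensity.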

The target of assay [2] is T2, Transcriptional activator protein LuxR (Aliivibrio fischeri, UniProt P12746).
T2 sequence (P12746 whole entry): T1 sequence (whole entry)
Put plainly: Antagonist activity at Vibrio fischeri LuxR expressed in Escherichia coli NM522 coexpressing LuxCDABE assessed as inhibition of 3-oxoC6-HSL-induced quorum sensing activation measured after 4 to 5 hrs by reporter gene assay. The gist of the method: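 The inhibition read-out is the decrease in bioluminescence induced by 200 nM 3-oxo-C6-HSL in E. coli carrying pSB401 (V. fischeri luxR/luxI promoter fused to P. luminescens luxCDABE). Cells were grown to exponential phase in Luria broth with tetracycline at 30 °C. Light was quantified by luminometer in microtitre plates after 4–5 h, when the ratio of induced to background light peaked.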

In assay [3] the target is T2, Transcriptional activator protein LuxR. Kind of assay: Agonist activity at Vibrio fischeri LuxR expressed in Escherichia coli NM522 coexpressing LuxCDABE assessed as activation of 3-oxoC6-HSL-induced quorum sensing activation measured after 4 to 5 hrs by reporter gene assay. The gist of the method: as §1
Background: A reporter such as luciferase makes a cellular process visible.

In assay [4] the target is T1, Transcriptional activator protein LuxR (Aliivibrio fischeri). Kind of assay: Agonist activity at Vibrio fischeri LuxR expressed in Escherichia coli NM522 coexpressing LuxCDABE assessed as activation of 3-oxoC6-HSL-induced quorum sensing activation measured after 4 to 5 hrs by reporter gene assay relative to control. The gist of the method:
as §1

Activity calls are given as the source filed them. The rule behind the calls is not given here.

As for `CCCCCCCCCCCCn1cc(CC(=O)OCC)nn1`, in assay [1], the result was inactive.
With `CCCCCc1cn(CC(=O)OCC)nn1`, in assay [1], the outcome was inactive. Also, the IC50 in assay [2] (read-out: IC50) was determined as 94 µM.
`CCCCCCCCCCCCc1cn(CC(=O)O)nn1`: the result in assay [1] was inactive.
Regarding `CCCCCCc1nnnn1C1CCOC1=O` (racemic), the EC50 in assay [3] was found to be 35 µM. For the same compound, the Activity in assay [4] was determined as 102 RLU.
On to `CCCCCCn1nnnc1C1CCOC1=O` (racemic), for which the 50% inhibitory concentration (IC50) in assay [2] (read-out: IC50) was determined as 74 µM.
Take `CCCCCn1cc(CC(=O)OCC)nn1`: in assay [1], the outcome was inactive.
As to `CCCCCc1cn(CC(=O)NO)nn1`, the outcome in assay [1] was inactive. The IC50 result in assay [2] is reported as “Not Active”.
`CCCCCc1nnnn1C1CCOC1=O` (racemic): the EC50 in assay [3] stood at 10 µM. Besides, the Activity in assay [4] turned out to be 59 RLU.
With `CCCCCn1nnnc1C1CCOC1=O` (racemic), in assay [2] (read-out: IC50), the IC50 was found to be 80 µM.
For the compound `CCCCn1nnnc1C1CCOC1=O` (racemic), the IC50 in assay [2] (read-out: IC50) was over 200 µM.
In the case of `CCCCCc1cn(CC(N)=O)nn1`, in assay [1], the result was inactive. Further, the IC50 result in assay [2] was “Not Active”.
Take `CCCCCc1cn(C2CCOC2=O)nn1` (racemic): the outcome in assay [1] was inactive. Besides, the IC50 in assay [2] (read-out: IC50) came out at 51 µM.
Regarding `CCCCCCn1nnnc1CC(=O)OCC`, the IC50 in assay [2] (read-out: IC50) is over 200 µM.
With `CCCCCCCCCCCCc1cn(CC(=O)OCC)nn1`, the outcome in assay [1] was inactive.
For `CCCCCn1cc(CC(=O)O)nn1`, the outcome in assay [1] was inactive.
On to `CCCCCCCCCCCCn1cc(CC(=O)O)nn1`, for which the result in assay [1] was inactive.
On to `CCCCCc1cn(CC(=O)O)nn1`, for which the result in assay [1] was inactive. The IC50 result in assay [2] is listed as “Not Active”.

One may read the IC50 as the midpoint of a concentration-inhibition curve. One may read the EC50 as the midpoint of the concentration-response curve.

These data come from ChEMBL document CHEMBL2062442, “Synthesis and biological evaluation of new N-acyl-homoserine-lactone analogues, based on triazole and tetrazole scaffolds, acting as LuxR-dependent quorum sensing modulators” (Bioorg Med Chem, 2012).
